For data set [1], the target named is T1, Gonadotropin-releasing hormone receptor (Homo sapiens, UniProt P30968).
T1 sequence (P30968 whole entry): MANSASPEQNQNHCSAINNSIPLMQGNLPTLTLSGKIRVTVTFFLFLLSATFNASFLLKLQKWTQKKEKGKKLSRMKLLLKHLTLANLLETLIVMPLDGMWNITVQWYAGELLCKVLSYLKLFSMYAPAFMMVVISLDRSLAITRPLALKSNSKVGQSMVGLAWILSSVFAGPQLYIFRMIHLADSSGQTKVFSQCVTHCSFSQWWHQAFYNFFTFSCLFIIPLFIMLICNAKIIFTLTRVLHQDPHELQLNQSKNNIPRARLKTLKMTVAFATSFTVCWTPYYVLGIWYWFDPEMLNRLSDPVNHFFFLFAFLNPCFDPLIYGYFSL
The data set can be described thus: Displacement of [125I]-(D-Trp6)LHRH from human recombinant GnRH receptor. Put shortly:
(§1)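 Membranes from recombinant cells expressing human or rat GnRH receptor, made in 25 mM Tris-Cl pH 7.4 with 0.1% sodium azide and 0.1% BSA. 50 μg protein incubated with about 50,000 cpm 125I-(D-Trp6)-LHRH for 2 h at 4 °C, with increasing unlabeled competitor. Filtered on BSA-presoaked glass-fiber filters, washed twice, counted by gamma counter. Percent inhibition and IC50 derived.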
(In general: Loss of bound radioactivity is the signal in a displacement assay; it reports binding, not function.)

The target in data set [2] is T2, Gonadotropin-releasing hormone receptor (Rattus norvegicus, UniProt P30969).
T2 sequence (P30969 whole entry): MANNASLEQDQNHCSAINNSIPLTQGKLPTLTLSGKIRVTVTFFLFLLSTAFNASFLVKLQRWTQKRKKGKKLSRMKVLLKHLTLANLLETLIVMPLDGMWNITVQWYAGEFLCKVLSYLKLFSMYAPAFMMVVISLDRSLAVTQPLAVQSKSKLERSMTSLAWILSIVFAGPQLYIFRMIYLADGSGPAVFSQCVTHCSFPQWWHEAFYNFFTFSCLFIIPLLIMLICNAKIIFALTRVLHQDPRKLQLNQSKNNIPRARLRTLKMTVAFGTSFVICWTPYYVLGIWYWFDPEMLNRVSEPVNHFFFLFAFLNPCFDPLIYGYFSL
The data set can be described thus: Displacement of [125I]-(D-Trp6)LHRH from rat recombinant GnRH receptor. The procedure, abridged:
as §1

Data set [3] deals with T1, Gonadotropin-releasing hormone receptor. The data set can be described thus: Antagonist activity at human recombinant GnRH receptor assessed as reduction in (D-Trp6)LHRH-induced myo-(1,2)-[3H]inositol production. The format is functional. Put shortly: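 Recombinant cells expressing human GnRH receptor, pre-labeled with myo-(1,2)-3H-inositol, incubated 1 h in medium with lithium chloride and D-Trp6-LHRH, with or without antagonist. Cells then lysed and labeled inositol phosphates separated from inositol by […] and counted. Run in triplicate, repeated in three independent experiments; IC50 derived.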

For data set [4], the target named is T3, 5-hydroxytryptamine receptor 1A (Homo sapiens, UniProt P08908).
T3 sequence (P08908 whole entry): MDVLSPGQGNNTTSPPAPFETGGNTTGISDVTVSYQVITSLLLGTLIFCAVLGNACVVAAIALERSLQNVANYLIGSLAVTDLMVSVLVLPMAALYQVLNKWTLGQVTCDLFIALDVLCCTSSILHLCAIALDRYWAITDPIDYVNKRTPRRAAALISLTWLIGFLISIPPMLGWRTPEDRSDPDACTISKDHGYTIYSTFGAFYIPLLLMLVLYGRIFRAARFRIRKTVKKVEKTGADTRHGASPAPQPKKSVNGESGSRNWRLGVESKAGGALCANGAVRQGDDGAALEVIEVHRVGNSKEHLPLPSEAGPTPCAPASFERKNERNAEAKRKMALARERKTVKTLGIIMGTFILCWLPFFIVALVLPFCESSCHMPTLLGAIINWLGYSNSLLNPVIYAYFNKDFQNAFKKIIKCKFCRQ
The data set can be described thus: Binding affinity to human 5HT1A receptor. Conditions: read-out: Ki.

Data set [5] concerns the target T2, Gonadotropin-releasing hormone receptor. The data set can be described thus: Antagonist activity at […] GnRH receptor in CO2 asphyxiated rat primary pituitary cells assessed as reduction in (D-Trp6)LHRH-induced LH release. The format is functional, cell-based, Pituitary gland cell. The procedure, abridged: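 Anterior pituitaries from adult rats were minced, dissociated and plated at 30,000 cells/well in DMEM with 25 mM Hepes and 10% FBS, then cultured 72 h at 37 °C, 5% CO2. After washing, cells were treated 3 h in 0.1% BSA medium with an antagonist dose response plus an ED50 concentration of D-Trp6-LHRH. LH in medium measured by RIA; cell toxicity checked by CellTiter-Glo.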

For data set [6], the target named is 5-hydroxytryptamine receptor 1B (Homo sapiens, UniProt P28222). The data set can be described thus: Binding affinity to human 5HT1B receptor.
5-hydroxytryptamine receptor 1B, sequence (P28222 whole entry): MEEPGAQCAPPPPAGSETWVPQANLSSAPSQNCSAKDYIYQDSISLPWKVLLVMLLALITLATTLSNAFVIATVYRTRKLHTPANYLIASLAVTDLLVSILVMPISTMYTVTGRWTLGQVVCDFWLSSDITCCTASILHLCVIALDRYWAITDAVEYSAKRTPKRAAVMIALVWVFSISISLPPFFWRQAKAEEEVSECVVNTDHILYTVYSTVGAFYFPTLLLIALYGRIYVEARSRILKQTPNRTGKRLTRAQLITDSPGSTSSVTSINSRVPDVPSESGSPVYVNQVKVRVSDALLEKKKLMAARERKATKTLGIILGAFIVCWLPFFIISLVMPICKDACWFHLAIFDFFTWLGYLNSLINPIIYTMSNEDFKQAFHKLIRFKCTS
Data set [7] deals with 5-hydroxytryptamine receptor 1D (Homo sapiens, UniProt P28221). The data set can be described thus: Binding affinity to human 5HT1D receptor.
5-hydroxytryptamine receptor 1D, sequence (P28221 whole entry): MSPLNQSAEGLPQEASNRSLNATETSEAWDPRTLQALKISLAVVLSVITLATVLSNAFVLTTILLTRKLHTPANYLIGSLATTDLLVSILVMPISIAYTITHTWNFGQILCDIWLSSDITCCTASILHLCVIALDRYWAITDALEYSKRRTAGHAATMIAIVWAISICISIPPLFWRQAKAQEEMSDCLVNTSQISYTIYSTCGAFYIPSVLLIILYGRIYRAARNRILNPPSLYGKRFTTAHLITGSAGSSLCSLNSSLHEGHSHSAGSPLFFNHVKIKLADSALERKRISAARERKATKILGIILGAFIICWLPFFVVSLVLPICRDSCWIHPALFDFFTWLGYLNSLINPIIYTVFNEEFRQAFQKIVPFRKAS
A short description of data set [8]: Half life in rat plasma at 1.0 mg/kg, iv. In kind it is ADME, organism-based. Also on record: dose 1 mg/kg, route intravenous.
The nature of data set [9]: AUC (0 to infinity) in rat at 1.0 mg/kg, iv. The format is ADME, organism-based. Conditions: plasma. Also on record: time infinity, dose 1 mg/kg, route intravenous.
A short description of data set [10]: Plasma clearance in rat at 1.0 mg/kg, iv. The format is ADME, organism-based. Also noted: dose 1 mg/kg, route intravenous.
Data set [11] can be described thus: Volume of distribution at steady state in rat at 1.0 mg/kg, iv. In kind it is ADME, organism-based. The settings on record: in vivo, read-out: Vdss. Also noted: dose 1 mg/kg, route intravenous.
Data set [12] is described as follows: Half life in rat plasma at 20 mg/kg, po. In kind it is ADME, organism-based. Also noted: dose 20 mg/kg, route oral.
A short description of data set [13]: Tmax in rat at 20 mg/kg, po. The format is ADME, organism-based. Also on record: dose 20 mg/kg, route oral. Conditions: in vivo.
Data set [14] can be described thus: Cmax in rat at 20 mg/kg, po. In kind it is ADME, organism-based. The settings on record: in vivo. Also noted: dose 20 mg/kg, route oral.
Data set [15] in a line: AUC (0 to infinity) in rat at 20 mg/kg, po. The format is ADME, organism-based. Also on record: time infinity, dose 20 mg/kg, route oral. The settings on record: plasma.
A short description of data set [16]: Bioavailability in rat at 20 mg/kg, po. In kind it is ADME, organism-based. Conditions: in vivo.
Data set [17] concerns Rattus norvegicus. The data set can be described thus: Activity in orchidectomized castrated Sprague-Dawley rat assessed as reduction in LH level at 30 mg/kg, po after 24 hrs. In kind it is functional, organism-based. Also on record: dose 30 mg/kg. Conditions: in the assay text read “after 1 to 6 hrs” for “after 24 hrs”. The procedure, abridged:
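Male Sprague–Dawley rats ten days post-castration, jugular-catheterized; basal blood drawn, then vehicle (2% Tween 80/0.04 N HCl) or antagonist given orally. Blood sampled at regular intervals, plasma LH measured by ELISA. Figure legend gives PEG 400 as vehicle, nine animals per group, t = 0 levels set to 100.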

The target in data set [18] is 5-hydroxytryptamine receptor 2A (Homo sapiens, UniProt P28223). The data set can be described thus: Binding affinity to 5HT2A receptor.
5-hydroxytryptamine receptor 2A, sequence (P28223 whole entry): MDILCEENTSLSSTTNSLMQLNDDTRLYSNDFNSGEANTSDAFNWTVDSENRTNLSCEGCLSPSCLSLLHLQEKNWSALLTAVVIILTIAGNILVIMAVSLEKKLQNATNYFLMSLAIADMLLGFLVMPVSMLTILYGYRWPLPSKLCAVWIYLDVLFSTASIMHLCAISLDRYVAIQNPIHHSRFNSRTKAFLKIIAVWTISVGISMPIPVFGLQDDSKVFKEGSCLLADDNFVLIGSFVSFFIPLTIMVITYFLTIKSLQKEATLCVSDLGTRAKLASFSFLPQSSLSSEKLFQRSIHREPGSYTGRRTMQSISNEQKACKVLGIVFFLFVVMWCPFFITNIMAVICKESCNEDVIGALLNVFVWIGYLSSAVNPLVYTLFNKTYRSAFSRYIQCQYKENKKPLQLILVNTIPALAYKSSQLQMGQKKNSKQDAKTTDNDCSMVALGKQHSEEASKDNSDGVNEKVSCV
The nature of data set [19]: Solubility of compound at pH 7.4. The format is physicochemical. Conditions: buffer.
The nature of data set [20]: Membrane permeability by PAMPA assay. In kind it is ADME. Conditions: read-out: permeability. (In general: In PAMPA a lipid-coated filter parts donor from acceptor wells.)
The nature of data set [21]: Metabolic stability in rat liver microsomes assessed as half life. The format is ADME, Microsome. A general note: Liver microsomes are a subcellular fraction often used to study metabolism.
The nature of data set [22]: Half life in rat plasma at 10 mg/kg, po. In kind it is ADME, organism-based. Also noted: dose 10 mg/kg, route oral.
The nature of data set [23]: Tmax in rat at 10 mg/kg, po. In kind it is ADME, organism-based. Also on record: dose 10 mg/kg, route oral. The settings on record: in vivo.
The nature of data set [24]: Cmax in rat at 10 mg/kg, po. Conditions: in vivo. Also noted: dose 10 mg/kg, route oral. The format is ADME, organism-based.
The nature of data set [25]: AUC (0 to infinity) in rat at 10 mg/kg, po. The format is ADME, organism-based. The settings on record: plasma. Also on record: dose 10 mg/kg, route oral, time infinity.
Data set [26] is described as follows: Bioavailability in rat at 10 mg/kg, po. In kind it is ADME, organism-based. The settings on record: in vivo.

In brackets after ≈: the same amount, converted by molar mass. Activity calls are given as the source filed them. No cut-off for these calls is given here.

This note sets out measurements from ChEMBL document CHEMBL1157420, “2-phenyl-4-piperazinylbenzimidazoles: orally active inhibitors of the gonadotropin releasing hormone (GnRH) receptor” (Bioorg Med Chem, 2008).

For orientation: IC50 means the concentration that gives 50% inhibition. What is called Ki is a measure of affinity in units of concentration, obtained from inhibition or displacement. Broadly, the half-life is how long it takes for the measured level to halve. As usually defined, the AUC(0-inf) is total exposure, with the tail of the curve extrapolated. A higher AUC(0-inf) goes with high exposure. Broadly, the clearance is the rate of elimination divided by the concentration. As usually defined, the Tmax is the time at which the peak concentration occurs. The term Cmax denotes the maximum level reached in the sampled fluid or tissue. As usually defined, the bioavailability is dose-corrected exposure relative to a reference, in per cent. Higher therefore signals much systemic uptake. Usually solubility stands for the dissolved amount per volume that the medium holds. A lower solubility goes with a poorly soluble substance.

Regarding `FC(F)(F)c1nc2c(N3CCN(CCOc4cccc5nc(C(F)(F)F)[nH]c45)CC3)cccc2[nH]1`, the IC50 in [1] worked out at 1.5 µM; in data set [2], 15 µM; in data set [3], 9.2 µM; in [5], 83 µM. The Ki in [4] came out at 0.019 µM; in data set [6], 0.06 µM; in data set [7], 0.00055 µM.
Consider `CCn1cc(CN2CCN(c3cccc4[nH]c(-c5ccc(C(C)(C)C)cc5)nc34)CC2)c(=O)[nH]c1=O`, for which the IC50 in [1] stood at 0.011 µM; in [2], 0.032 µM; in data set [3] it was 0.004 µM; in data set [5] it was 0.059 µM. The half-life in data set [8] is 1.1 h; in data set [12], 3.1 h. The AUC(0-inf) in data set [9] came out at 0.19 µg·h/mL; in [15] it was 2.72 µg·h/mL. In data set [10], the clearance stood at 5.7 L/h/kg. For the same molecule, the Vd in data set [11] turned out to be 4.8 L/kg. In data set [13], the Tmax worked out at 0.67 h. The same molecule had a peak concentration (Cmax) in data set [14] of 0.48 µg/mL. The molecule further showed a bioavailability in data set [16] of 74%. Moreover, the outcome in data set [17] was Active. Besides, the inhibition constant Ki in data set [18] turned out to be 0.23 µM.
With `CC(C)(C)c1ccc(-c2nc3c(N4CCN(Cc5c[nH]c(=O)[nH]c5=O)CC4)cccc3[nH]2)cc1`, the IC50 in data set [1] was 0.0055 µM; in [2] it was 0.032 µM; in data set [3], 0.0094 µM; in data set [5], 0.041 µM. For the same molecule, in [19], the solubility turned out to be 0.025 mg/mL (≈ 54.5 µM). Also, the Papp in data set [20] was determined as 6 nm/s. For the same molecule, the half-life in [21] is 0.5 h; in data set [22], 5.8 h; in data set [8], 3.5 h. In [23], the Tmax worked out at 1.8 h. In data set [24], this molecule yielded a Cmax of 0.019 µg/mL. Further, the results for the total exposure AUC(0-inf) in data set [25] and in data set [9] were 0.2 µg·h/mL and 0.355 µg·h/mL, respectively. The molecule also yielded a bioavailability in data set [26] of 5%. This molecule displayed a clearance in data set [10] of 2.82 L/h/kg. Also, in data set [11], the Vd worked out at 3.1 L/kg.
